Screening results (PubChem)
Tn6 DDE FP – inhibitors of Tn6 peptide binding to human fibrin DD(E) | P02675 | Fibrin DD(E) TRITC-Tn6 fluorescence polarization displacement | inhibition, % at 8.3 µM | 370,000 tested, 0.21% active;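 active means inhibition above a per-campaign cutoff: mean of compounds within control limits plus 3 SD, cut at about 15% in these data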
PLCg1 inh – PLC-gamma1 (human) inhibition, primary screen; P19174; purified PLC-gamma1, fluorogenic substrate, fluorescence; inhibition, % at 12.2 µM; 370,000 tested, 0.84% active; AID 720700; in the data active means inhibition above about 9.5%
DDE Tn7 FP inh – inhibitors of Tn7 peptide binding to human fibrin DD(E); P02675; FP displacement of FITC-Tn7 peptide from fibrin DD(E); 0% = median of compound wells per plate; inhibition, % at 8.3 µM; 370,000 tested, 0.13% active; AID 720508;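 active means inhibition above the mean of compounds falling within the control limits plus 3 SD of them, cut at about 14% in these data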
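Assay system: Fibrin-DD(E) protein isolated from polymerized human fibrin clots; read-out basis: percent inhibition; medium: Tris/NaCl/CaCl2 buffer, pH 7.8; signal: FP measurement; incubation: 10 min plus 3 h, room temperature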
KLK7 zymogen act – proKLK7 (human) activation, primary screen | 370,000 tested, 0.9% active | AID 652039 | activation, % at 7 µM | purified proKLK7, EDANS-DABCYL substrate fluorescence; 100% is mature enzyme control, 0% vehicle | P49862;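 active means activation above the mean of all tested compounds plus 3 SD, computed per campaign excluding outliers beyond control limits, cut at about 13% in these data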
Target sequence (P49862 whole entry, looked up): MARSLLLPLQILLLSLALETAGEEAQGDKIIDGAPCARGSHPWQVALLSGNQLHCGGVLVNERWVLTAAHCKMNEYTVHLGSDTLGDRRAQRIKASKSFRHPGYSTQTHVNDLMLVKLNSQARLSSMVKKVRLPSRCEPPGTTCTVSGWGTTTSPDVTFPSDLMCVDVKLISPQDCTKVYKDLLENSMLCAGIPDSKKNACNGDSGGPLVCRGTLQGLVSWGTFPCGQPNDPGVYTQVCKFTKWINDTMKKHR
CendR NRP1 mod – alters CendR peptide binding to human NRP-1. inhibition, % at 25 µM. 360,000 tested, 0.85% active. FAM-RPARPAR peptide binding to NRP-1, fluorescence polarization;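 active means inhibition or corrected inhibition above about 18%, plus a signal ratio from 0.5 to 1.5, limit read from the data, passing the limit was not always enough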
PLC-beta3 inh – PLC-beta3 (human) inhibition, primary screen | AID 720704 | 370,000 tested, 0.18% active | inhibition, % at 12.2 µM | Purified PLC-beta3, fluorogenic substrate, fluorescence | Q01970; in the data active means inhibition above about 11%
proKLK7 act conf – confirmation of human kallikrein-7 zymogen activators; shares compounds with KLK7 zymogen act; purified proKLK7, EDANS-DABCYL substrate fluorescence; scaled: vehicle 0, mature enzyme 100; activation, % at 7 µM; 3,200 tested, 68% active; AID 686949;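 active means activation, as change over the incubation, above the mean of all tested compounds plus 3 SD, cut at about 13% in these data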
EDANS-DABCYL int – optically interferes with EDANS-DABCYL signal, flagging KLK7 hits | shares compounds with KLK7 zymogen act | EDANS-DABCYL substrate fluorescence interference, no enzyme, 4 h; solvent 0%, active enzyme control 100% | activation, % at 7 µM | 3,200 tested, 80% active;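 active means activation above the all-compound mean plus 3 SD, ignoring values outside control-based bounds, cut at about 4.8% in these data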;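 further: value is the 4 h activation minus the activation read at time zero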
Each line names hits and unclear results; the compound was inactive in the other large screens (follow-up assays come after a bar, where shown). This is a sample that favours compounds with a hit; in the whole collection about 3% have one here.

CCC(NC(=O)COc1cc2c(c3oc(=O)c(C)c(C)c13)CCC(C)(C)O2)C(=O)O (stereo unspecified)	KLK7 zymogen act 37.6 | proKLK7 act conf 72.7 | EDANS-DABCYL int 73.6
CC(C)OC(=O)CC(=O)CSc1nc2c(cc1C#N)CCCC2	KLK7 zymogen act 20 | proKLK7 act conf 71 | EDANS-DABCYL int 77
O=C(CN1CCN(S(=O)(=O)c2ccccc2)CC1)Nc1ccccc1C(=O)c1ccccc1	none
COC(=O)[C@]12C[C@H](CC(=O)N3CCSCC3)C(=O)N(CCc3ccc(OC)c(OC)c3)C1=C[C@H](COCc1ccccc1)O[C@@H]2C	none (no result: CendR NRP1 mod)
CN1CCN(c2ccc(-c3ccc4ccccc4n3)cc2)CC1	KLK7 zymogen act 28 | proKLK7 act conf inactive | EDANS-DABCYL int inactive
CCCCN(C)CCn1c(=S)[nH]c2ccc(N3CCOCC3)cc2c1=O	KLK7 zymogen act 67.6 | proKLK7 act conf inactive | EDANS-DABCYL int inactive
CCCCNS(=O)(=O)/C=C/c1ccccc1CNC(=O)OC(C)(C)C	none (no result: CendR NRP1 mod)
CCOC(=O)c1cc(-c2ccc([N+](=O)[O-])cc2)nc2c1c(=O)[nH]c(=O)n2Cc1ccccc1	none
COCCNC(=O)C[C@H]1CC[C@H]2[C@@H](COc3ccc(NS(=O)(=O)c4ccc(Cl)cc4)cc3C(=O)N2C)O1	none (no result: CendR NRP1 mod)
Cc1[nH]c2ccccc2c1/C=C(\C#N)S(=O)(=O)c1ccccc1	KLK7 zymogen act 13.6 | proKLK7 act conf inactive | EDANS-DABCYL int inactive
CC(C)[C@H](NC(=O)[C@@H]1CCCN1)C(=O)N1CCC2CCN(S(=O)(=O)c3ccccc3)CC21 (stereo partly specified)	none (no result: CendR NRP1 mod)
C[C@@H]1CN([C@H](C)CO)C(=O)CCCn2cc(nn2)CO[C@H]1CN(C)C(=O)c1ccncc1	none
Cc1cnn(-c2cc(N/N=C/c3ccccc3)ncn2)c1	none (no result: Tn6 DDE FP, PLCg1 inh, DDE Tn7 FP inh, KLK7 zymogen act, PLC-beta3 inh)
COc1ccc2oc(=O)c(-c3nnc(NCc4ccco4)s3)cc2c1	KLK7 zymogen act 35 | proKLK7 act conf inactive | EDANS-DABCYL int inactive
CCOc1ccc2nc(NC(=O)C3CCCN(S(=O)(=O)c4cccc5nonc45)C3)sc2c1 (stereo unspecified)	none
CCOC(=O)c1[nH]c2cc3c(cc2c1NC(=O)CN1CCN(CCO)CC1)OCO3	KLK7 zymogen act 49 | proKLK7 act conf 26 | EDANS-DABCYL int 29
COc1ccc(C(=O)Nc2ccccc2C(=O)N2CCOCC2)cc1Br	none
CCOC(=O)C1CCN(C(=O)c2cc3c(=O)n4ccccc4nc3n2C)CC1	KLK7 zymogen act 78.0 | proKLK7 act conf 64.1 | EDANS-DABCYL int 64.2
COc1cc2cc(Oc3ccc4ccc(=O)oc4c3)c(=O)oc2cc1OC(C)=O	none
COc1ccc(C(=O)CC2OC(=O)c3c2ccc(OC)c3OC)cc1 (stereo unspecified)	KLK7 zymogen act 55 | proKLK7 act conf 59 | EDANS-DABCYL int 79
CN(C)CCNC(=O)c1cc2ccccc2oc1=O	none
CCOC(=O)C1CCN(c2cc3c(cc2NC(=O)c2ccccc2)n(C)c(=O)n3C)CC1	KLK7 zymogen act 20 | proKLK7 act conf inactive | EDANS-DABCYL int 12
N#Cc1c(C(F)(F)F)cc(C2CC2)[nH]c1=O	KLK7 zymogen act 17.6 | proKLK7 act conf 16.3 | EDANS-DABCYL int 22.9
O=C(COc1ccc2oc(-c3ccco3)cc(=O)c2c1)N1CCCCC1	KLK7 zymogen act 61 | proKLK7 act conf 60 | EDANS-DABCYL int 60
CC1=C2NC(N)=[N+](CC3CC3)C(Cc3ccccc3)[C@@H]2n2c(=O)n(-c3ccccc3)c(=O)n2C1 (stereo partly specified)	none (no result: CendR NRP1 mod)
O=C(Nc1nnc(-c2cccnc2)s1)c1cnc2ccccc2c1	none (no result: CendR NRP1 mod)
COc1cccc2c(=S)c(CCC(C)=O)c(C)[nH]c12	KLK7 zymogen act 21.1 | proKLK7 act conf 22.4 | EDANS-DABCYL int 23.5
COC(=O)Cn1nc(-c2ccccc2)c2cccc(C(F)(F)F)c21	none (no result: KLK7 zymogen act, CendR NRP1 mod)
CC(C)OC(=O)CC(=O)CSc1nc2c(cc1C#N)CCCCCC2	KLK7 zymogen act 18 | proKLK7 act conf 70 | EDANS-DABCYL int 77
